Assay outcomes (PubChem BioAssay)
A selection: hits, their analogues and other compounds. The true share with any hit is near 2.1%.
ABCB1 block – ABCB1 efflux pump inhibitors, primary screen, cell-based, multiplex, flow cytometry, ABCG2 counter-screen; inhibition, % at 6.6 µM; hit rate 0.067% among 190,000; AID 1326, 2008; CCRF-Adr cells, JC-1 efflux; ATP-dependent translocase ABCB1 (Homo sapiens), P08183; in the data active = inhibition above about 40%;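 also: 0% = vehicle and 100% = reference inhibitor; higher value means more JC-1 retained so stronger ABCB1 efflux block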
b-catenin transl – modulators of beta-catenin nuclear translocation, primary screen, imaging, HeLa cells, immunofluorescence, high-content; nuclear translocation activity, % at 5 µM; hit rate 0.3% among 190,000; AID 1665, 2009;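 active = nuclear translocation activity above 50% at 5 µM, with a well cell count of 50 or more; inconclusive = wells under 50 cells across six images, flagged as toxic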;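 also: per-cell ratio of nuclear to cytoplasmic median beta-catenin stain intensity; plate controls were DMSO negative control for no effect and GSK-3 inhibitor IX positive control for full effect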
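assay system = human HeLa cells, endogenous beta-catenin | times = compound treatment 24 h, 37°C, 5% CO2 | detection = Anti-beta-catenin immunofluorescence on PFA-fixed, Triton-permeabilized cells, DAPI nuclei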
Autophagy mod – autophagy modulators in MEF cells, primary screen, imaging, high-content, MEF GFP-LC3. calls only at 10 µM (by protocol). MEF GFP-LC3 puncta imaging; test concentration mostly 10 µM. AID 463193, 2010. hit rate 0.98% among 190,000;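 active = percentage of spot-positive cells more than 3 SD above its plate mean, without a fluorescence outlier flag or 80% toxicity; inconclusive = no clear call, values can overlap the other calls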;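 also: spot-positive cell cutoff set from DMSO-treated cells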
ABCG2 inh – ABCG2 efflux pump inhibitors, primary screen, multiplex with ABCB1, IgMXP3 cells, flow cytometry; Broad substrate specificity ATP-binding cassette transporter ABCG2 (Homo sapiens), Q9UNQ0; inhibition, % at 6.6 µM; hit rate 0.1% among 190,000; JC-1 efflux;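 active = inhibition above 80%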;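 also: 0% = DMSO and 100% = nicardipine control wells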
Target sequence (Q9UNQ0 whole entry, looked up): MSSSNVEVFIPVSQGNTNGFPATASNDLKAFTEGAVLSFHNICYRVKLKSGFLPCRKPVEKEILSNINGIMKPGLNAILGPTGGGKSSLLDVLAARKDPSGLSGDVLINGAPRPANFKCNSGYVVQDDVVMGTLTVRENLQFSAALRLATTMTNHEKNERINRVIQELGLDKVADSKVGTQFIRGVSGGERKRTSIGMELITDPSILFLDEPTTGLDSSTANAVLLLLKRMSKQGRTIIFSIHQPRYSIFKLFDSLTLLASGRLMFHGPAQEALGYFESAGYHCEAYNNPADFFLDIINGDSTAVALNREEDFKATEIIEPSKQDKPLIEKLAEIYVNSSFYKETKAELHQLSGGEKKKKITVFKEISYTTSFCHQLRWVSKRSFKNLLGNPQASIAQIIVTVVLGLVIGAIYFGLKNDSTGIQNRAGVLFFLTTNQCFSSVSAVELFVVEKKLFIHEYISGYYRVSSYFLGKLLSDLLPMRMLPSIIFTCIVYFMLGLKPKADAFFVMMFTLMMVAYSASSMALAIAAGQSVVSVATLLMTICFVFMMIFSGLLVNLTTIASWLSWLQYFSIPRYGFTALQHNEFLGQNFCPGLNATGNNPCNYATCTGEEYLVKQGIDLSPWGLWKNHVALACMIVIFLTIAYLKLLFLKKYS
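System: two drug-resistant human cell lines, ABCG2 and ABCB1; controls: nicardipine high and DMSO low controls; times: 10 min exposure at 25 °C with rotation, no wash; detection: flow cytometry of retained JC-1 fluorescence; read-out basis: percent efflux inhibition, scaled nicardipine 100% to DMSO 0%; doses: one concentration, 6.6 µM final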
MT stabilizer – microtubule stabilizers in HeLa cells, primary screen, imaging, high-content imaging; AID 2205, 2009; hit rate 0.83% among 200,000; HeLa tubulin immunostaining HCS, 24 h; share of cells brighter than vehicle mean+2SD; % tubulin-high responders, % at 10 µM;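 active = plate Z-score above 3 for both tubulin-high and condensed-nucleus cell shares, with cell loss under 80%, at 10 µM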;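 also: anti alpha tubulin signal scored within the nucleus-defined area of each cell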
Arbovirus inh – antivirals against arbovirus infection, primary screen, cell-based, full library, 10K replicate subset; inhibition, % at 10 µM; hit rate 0.37% among 200,000; arbovirus infection cell-based antiviral screen; in the data active = inhibition above about 30%
An asterisk follows results filed as active; i = inactive; ? = inconclusive; . = no result given; + = active, no number.

SMILES	ABCB1 block	b-catenin transl	Autophagy mod	ABCG2 inh	MT stabilizer	Arbovirus inh
COc1ccc2c(c1)C1C=CCC1C(c1cc3c(cc1Br)OCO3)N2 (stereo not given)	0.9	.	i	3.3	38.5*	-1.1
Cc1c(Cc2ccc3c(c2)OCO3)sc(NC(=O)c2ccc3ccccc3c2)c1C(N)=O	-1.7	-3.0	i	-1.2	8.2	-17.6
O=C(C1COc2ccccc2O1)N1CCN(c2ccccc2Cl)CC1 (stereo not given)	0.8	-1.3	i	4.3	1.3	29.5
O=C(CSc1nnc(COc2ccccc2)n1Cc1ccco1)c1ccc(F)cc1	1.2	0.7	+	4.5	5.2	4.2
COc1ccc(Cl)cc1S(=O)(=O)N1CCCC1	-0.1	.	i	0.6	2.2	3.8
COc1ccccc1-n1cnc2cc(NCc3cccs3)ccc21	0.6	162.2*	i	4.2	18.0*	-19.7
CCOC(=O)c1cnc(SCc2nc(N)nc(Nc3ccc(C)cc3)n2)nc1N	-0.4	.	i	22.2	6.3	44.4*
c1ccc(COc2cccc(CNCc3cccnc3)c2)cc1	0.9	0.9	i	0.1	5.8	-1.5
CNC(=O)c1nc(C)c(C2(C)CC(c3ccccc3)=NO2)s1 (stereo not given)	.	-1.5	.	.	.	.
Cc1ccc2c(c1)Oc1ccc([N+](=O)[O-])cc1C(=O)N2	-0.2	0.6	i	-0.4	3.7	0.6
COc1cccc(-c2cc(C(=O)Nn3cnnc3)c3ccccc3n2)c1	0.1	-3.1	i	0.2	2.1	38.3*
Cc1ccc2c(c1)Oc1ccc(NC(=O)CCl)cc1C(=O)N2	0.1	-0.5	+	2.4	7.1	-35.0
CC1Cc2ccccc2N1S(=O)(=O)c1cccc(C(=O)N2CCN(c3ncccn3)CC2)c1 (stereo not given)	3.8	1.7	i	6.8	3.4	38.3*
CC(C)(C)n1cnc2cc(NCc3cccs3)ccc21	-0.2	1.0	i	9.2	2.8	5.3
COc1cccc(C(C(=O)NC2CCCC2)N(CC2CCCO2)C(=O)Cc2cccs2)c1 (stereo not given)	0.0	-2.1	i	1.2	3.4	-0.5
N#CC1=C(N)NC(SCc2ccc(F)cc2)=C(C#N)C12CCCCC2	0.1	.	i	4.1	46.7*	-23.5
N#CC(c1ccc(Cl)cc1)c1ccc2c(C(F)(F)F)cc(C(F)(F)F)nc2n1 (stereo not given)	0.2	.	+	7.8	3.8	-29.4
Cc1ccc(-c2cc(C(F)(F)F)c(C#N)c(=O)[nH]2)cc1	1.2	-1.2	i	20.4	2.9	54.5*
COc1ccc(OC)c(NC(=O)c2cc(-c3cc(Cl)ccc3O)n[nH]2)c1	-0.8	-3.1	i	-2.7	5.1	22.0
O=C(NCCc1ccc(S(=O)(=O)N2CCCC2)cc1)c1cccs1	1.1	-1.5	i	10.7	2.2	5.4
Cc1ccc(Oc2ccc(S(=O)(=O)N3CCOCC3)cc2C(N)=O)c(-n2nc3ccccc3n2)c1	1.7	-0.5	i	3.4	27.4*	-20.2
CCC1(C)Cc2ccccc2/C(=C/C(=O)N2CCCCC2)N1 (stereo not given)	0.5	-2.8	i	1.7	4.3	4.8
COc1cc(-c2nnc3n2N=C(c2ccccc2)CS3)cc(OC)c1OC	1.4	92.9*	+	3.9	45.9*	-31.6
Nc1ccc(S(=O)(=O)Nc2ccc(Cl)nn2)cc1	.	1.3	.	.	.	.
COC(=O)/C(=C/c1cn(C(C)=O)c2ccccc12)[N+](=O)[O-]	.	0.6	.	.	.	.
SMILES	ABCB1 block	b-catenin transl	Autophagy mod	ABCG2 inh	MT stabilizer	Arbovirus inh
CC(=O)Nc1ccc(/C(C)=N/Nc2nc(Nc3ccccc3)nc(N3CCOCC3)n2)cc1	0.2	-0.2	+	1.5	3.0	-15.3
O=C1c2oc3ccc(Cl)cc3c(=O)c2C(c2cccnc2)N1Cc1ccco1 (stereo not given)	.	-1.5	.	.	.	.
O=C(NC1CC1)C1=C[C@H](c2ccc3c(c2)OCO3)C[C@H](OCc2ccc(CO)cc2)O1	-0.1	-3.6	i	-0.9	4.3	-0.9
Cc1ccccc1N1CCN(C2=NC(=O)/C(=C\c3cccs3)S2)CC1	4.5	-0.1	i	25.0	9.4*	-29.3
COc1ccccc1Nc1nc(-c2c(C)nc3ncccn23)cs1	0.8	3.9	i	6.2	15.1*	-14.6
Cc1nn(-c2ccccc2)c(N)c1N=Nc1ccc2ccccc2c1	-1.1	-3.4	i	20.1	2.5	-19.7
COc1cccc(C2C=C(c3ccc(Br)s3)Nc3ncnn32)c1OC (stereo not given)	1.1	-0.2	i	5.3	1.8	1.0
Cc1ccc(-c2csc(NC(=O)C3CC=CCC3C(=O)O)c2C(=O)OC(C)C)cc1 (stereo not given)	0.3	-3.2	i	19.5	1.6	46.9*
CCc1cc(C(=O)O)c(NC(=O)/C=C/c2ccc(OC)cc2)s1	.	-0.6	.	.	.	.
COc1ccc(CCNc2ccc(C(=O)O)cc2[N+](=O)[O-])cc1OC	0.2	-0.2	i	3.3	2.9	8.7
O=C(Nc1nc2ccccc2s1)c1cc2c(s1)-c1ccccc1OC2	-0.5	-1.5	+	-1.3	3.2	8.9
Cn1c(-c2ccc(F)cc2)cnc1NCc1cccc(F)c1	0.2	38.1	i	3.5	14.5*	-17.9
COc1cc(Cn2c(-c3nonc3N)nc3ccccc32)ccc1C	0.1	.	+	3.7	15.4	-16.6
CCCc1cc(=O)[nH]c(SCc2csc(-c3ccccc3)n2)n1	1.2	-5.0	i	2.5	2.0	2.5
Cc1ccc(C)c(C(=O)COc2ccccc2[N+](=O)[O-])c1	6.0	2.5	i	50.5	5.0	-17.4
COc1ccccc1-c1cc(-c2cc(Cl)ccc2O)n[nH]1	0.4	-6.1	i	1.1	3.4	1.9
COc1ccc(NC(=O)Cc2ccc(-c3ccccc3)cc2)cn1	0.6	96.5*	i	3.6	25.6*	-10.8
Cc1cnc(C(=O)Nc2ccc(C(C)C)cc2)cn1	0.6	19.2	i	3.8	18.0*	-11.9
CC1(C)CC(N=c2cc(-c3ccccc3)oc3ccc(Cl)cc23)CC(C)(C)N1	-1.3	7.4	+	0.7	71.1	-33.5
CCOc1ccc(OCC)c(NC(=O)CN2CCN(c3cccc(C)c3C)CC2)c1	5.0	-0.6	i	95.0*	1.6	-3.8
CCc1ccc(NC(=O)C(CC)Sc2nc3cc4c(cc3c(=O)n2Cc2ccco2)OCO4)cc1 (stereo not given)	0.2	.	+	0.3	5.5	-25.7
Cc1cccc(CN2C(=O)N/C(=C/c3ccc(C)s3)C2=O)c1	0.9	66.8*	+	2.0	53.4*	-21.4
